Measurements: ChEMBL document CHEMBL1255268, “Antimicrobial activities of Ceftaroline and ME1036 tested against clinical strains of community-acquired methicillin-resistant Staphylococcus aureus” (2008)
Converted amounts (≈) assume the structure as drawn.

Key:
Format in all cases: functional
[1] = tested on: Staphylococcus aureus; experiment: Antimicrobial activity against community-acquired methicillin resistant Staphylococcus aureus expressing PVL and mec type IV gene by broth microdilution method
Summary of the method: (§1)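 Reference broth microdilution MICs per CLSI, with CLSI interpretive criteria (M100-S17) used for susceptible/resistant categories. Panel: 152 CA-MRSA clinical isolates from human infections, collected 2000–2005 at 47 US medical centres. Strains typed by multiplex PCR for SCCmec type (mecA as internal control), with products run on 2% agarose in Tris-acetate-EDTA and stained with ethidium bromide.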

[2] = tested on: Staphylococcus aureus; experiment: Antimicrobial activity against community-acquired methicillin resistant Staphylococcus aureus expressing PVL gene and mec type IV gene assessed as susceptible strains by broth microdilution method; summary of the method: as §1
[3] = tested on: Staphylococcus aureus; experiment: Antimicrobial activity against community-acquired methicillin resistant Staphylococcus aureus expressing PVL and mec type IV gene assessed as resistant strains by broth microdilution method; summary of the method: as §1

SMILES | MIC50 [1] [mg/L] | MIC90 [1] [mg/L] | Activity [2] [%] | Activity [3] [%] | MIC [1] [mg/L]
C[C@@H](O)[C@H]1C(=O)N2C(C(=O)O)=C(S[C@@H]3CN[C@H](C(=O)N(C)C)C3)[C@H](C)[C@H]12 [MEROPENEM] | 2 (≈ 5.22 µM) | 2 (≈ 5.22 µM) | 98 | 0 | –
C[C@H]1COc2c(N3CCN(C)CC3)c(F)cc3c(=O)c(C(=O)O)cn1c23.C[C@H]1COc2c(N3CCN(C)CC3)c(F)cc3c(=O)c(C(=O)O)cn1c23.O [LEVOFLOXACIN] | 0.25 | 0.5 | 92.8 | 7.2 | –
CC(=O)NC[C@H]1CN(c2ccc(N3CCOCC3)c(F)c2)C(=O)O1 [LINEZOLID] | 2 (≈ 5.93 µM) | 2 (≈ 5.93 µM) | 100 | – | –
CCC[C@@H]1C[C@@H](C(=O)N[C@@H]([C@H]2O[C@H](SC)[C@H](O)[C@@H](O)[C@H]2O)[C@H](C)Cl)N(C)C1 [CLINDAMYCIN] | ≤ 0.25 | ≤ 0.25 | 100 | 0 | ≤ 0.25
C[C@@H](O)[C@H]1C(=O)N2C(C(=O)[O-])=C(c3cn4cnc(C(=O)c5ccc[n+](CC(N)=O)c5)c4s3)[C@H](C)[C@H]12 | 0.12 (≈ 0.242 µM) | 0.25 (≈ 0.505 µM) | – | – | –
CN(C)[C@@H]1C(O)=C(C(N)=O)C(=O)[C@@]2(O)C(O)=C3C(=O)c4c(O)cccc4[C@@](C)(O)[C@H]3C[C@@H]12 [TETRACYCLINE] | ≤ 0.5 | ≤ 0.5 | 94.7 | 4.6 | ≤ 0.5
CC[C@H]1OC(=O)[C@H](C)[C@@H](O[C@H]2C[C@@](C)(OC)[C@@H](O)[C@H](C)O2)[C@H](C)[C@@H](O[C@@H]2O[C@H](C)C[C@H](N(C)C)[C@H]2O)[C@](C)(O)C[C@@H](C)C(=O)[C@H](C)[C@@H](O)[C@]1(C)O [ERYTHROMYCIN] | > 8 | > 8 | 1.3 | 98 | –
CO/N=C(\C(=O)N[C@@H]1C(=O)N2C(C(=O)O)=C(CSc3nc(=O)c(O)nn3C)CS[C@H]12)c1csc(N)n1 [CEFTRIAXONE] | 32 (≈ 57.7 µM) | > 32 | 0 | 98.7 | –
CCCCCCCCCC(=O)N[C@@H](Cc1c[nH]c2ccccc12)C(=O)N[C@H](CC(N)=O)C(=O)N[C@@H](CC(=O)O)C(=O)N[C@@H]1C(=O)NCC(=O)N[C@@H](CCCN)C(=O)N[C@@H](CC(=O)O)C(=O)N[C@H](C)C(=O)N[C@@H](CC(=O)O)C(=O)NCC(=O)N[C@H](CO)C(=O)N[C@@H]([C@H](C)CC(=O)O)C(=O)N[C@@H](CC(=O)c2ccccc2N)C(=O)O[C@@H]1C | 0.25 (≈ 0.154 µM) | 0.5 (≈ 0.309 µM) | 100 | 0 | 0.25 (≈ 0.154 µM)
C[C@@H](O)[C@H]1C(=O)N2C(C(=O)O)=C(SCCNC=N)C[C@H]12 [IMIPENEM ANHYDROUS] | ≤ 0.5 | ≤ 0.5 | 100 | 0 | ≤ 0.5
CN[C@H](CC(C)C)C(=O)N[C@H]1C(=O)N[C@@H](CC(N)=O)C(=O)N[C@H]2C(=O)N[C@H]3C(=O)N[C@H](C(=O)N[C@H](C(=O)O)c4cc(O)cc(O)c4-c4cc3ccc4O)[C@H](O)c3ccc(c(Cl)c3)Oc3cc2cc(c3O[C@@H]2O[C@H](CO)[C@@H](O)[C@H](O)[C@H]2O[C@H]2C[C@](C)(N)[C@H](O)[C@H](C)O2)Oc2ccc(cc2Cl)[C@H]1O [VANCOMYCIN] | 1 (≈ 0.69 µM) | 1 (≈ 0.69 µM) | 100 | 0 | –
